Bioassay records deposited in PubChem by several laboratories.
SR-BI uptake up = SR-BI HDL lipid transfer activation; actives 0.096% (n = 320,000); CHO ldlA[mSR-BI] cells, DiI-HDL uptake fluorescence, 3 h; 100 = double the neutral-control signal; activation, % at 12.5 µM;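 active means mean replicate activation of at least 60% and every replicate at or above 60%; inconclusive means mean or all-replicate condition met, but not both; inactive means mean below 60% and not all replicates reaching 60%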
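System: LDL receptor-deficient CHO ldlA cells overexpressing murine SR-BI | Timing: 3 h uptake period with compound, 37 °C | Medium: HEPES-buffered (25 mM, pH 7.4) F12 plus 0.5% BSA | Dosing: Single-point compound dose | Signal: Bottom-read fluorescence, 550/595 nm | Read-out: Retained DiI signal reflecting DiI-HDL uptake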
PKA-R2B act = activates the human PKA-R2B holoenzyme complex; PKA-R2B holoenzyme dissociation, Cy5-IP20 fluorescence polarization; R2B truncated from residue 108, S112A mutant; 0% DMSO only, 100% 113 µM cGMP; activation, % at 11.4 µM; AID 504700; P22694+P31323; actives 0.079% (n = 340,000);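 active means activation above a cutoff set at the mean over all compounds plus 3 SD, cut at about 18% in these data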;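 further: higher means more holoenzyme dissociation and a rise in polarization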
Target sequence (P31323 whole entry, looked up, other chains not shown, the tested form may be a part): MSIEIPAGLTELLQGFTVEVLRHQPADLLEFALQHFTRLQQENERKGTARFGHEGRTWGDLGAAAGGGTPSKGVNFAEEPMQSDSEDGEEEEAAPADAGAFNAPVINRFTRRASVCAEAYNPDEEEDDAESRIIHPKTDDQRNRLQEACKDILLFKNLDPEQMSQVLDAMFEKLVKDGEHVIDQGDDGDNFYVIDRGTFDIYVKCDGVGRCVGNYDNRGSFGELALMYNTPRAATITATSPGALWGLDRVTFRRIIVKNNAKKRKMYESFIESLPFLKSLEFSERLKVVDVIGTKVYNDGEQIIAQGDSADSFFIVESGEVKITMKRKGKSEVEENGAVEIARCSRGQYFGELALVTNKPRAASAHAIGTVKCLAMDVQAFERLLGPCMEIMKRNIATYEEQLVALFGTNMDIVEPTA
PKA-R1A activ = PKA-R1A complex activation | P00514+P68181 | PKA-R1A dissociation, Cy5-IP20 fluorescence polarization; scaled: DMSO 0%, 113 µM cGMP 100% | activation, % at 11.4 µM | actives 0.083% (n = 340,000) | AID 504707;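 active means percent activation above the mean of all tested compounds plus 3 SD, cut at about 19% in these data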;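 further: higher means more PKAc released from R1A so a rise in polarization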
SR-BI HDL uptake = mouse SR-BI HDL lipid transfer inhibition; Q61009; ldlA[mSR-BI] CHO cells, DiI-HDL uptake fluorescence, 3 h; actives 0.96% (n = 320,000); inhibition, % at 12.5 µM; AID 488896;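 active means mean replicate inhibition of at least 70% and a set share of replicates each scoring 70 or more; inconclusive means meets just one of the two criteria; inactive means fails both criteria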
CDK5 p35 inh = inhibitors of human CDK5/p35 kinase | Recombinant CDK5/p35, ADP-Glo luminescence, 60 min | inhibition, % at 10 µM | actives 0.01% (n = 330,000) | AID 488839;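 active means highest replicate inhibition of at least 50% and at least 75% of replicates reaching 50%; inconclusive means only one of the two criteria met; inactive means both criteria failed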
dFosB act-1 = enhances mouse delta FosB homodimer DNA binding | purified delta FosB, TAMRA-CDK5 oligo fluorescence polarization; percent of positive-control signal above neutral wells | AID 493131 | actives 0.99% (n = 340,000) | P13346 | activation, % at 25 µM;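 active means mean activation above about 17%, with every replicate also reaching it, limit read from the data, passing the limit was not always enough; inconclusive means only one of the two conditions met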
dFosB act-2 = enhances mouse delta FosB homodimer binding to DNA. shares compounds with dFosB act-1. purified delta FosB, TAMRA-CDK5 oligo fluorescence polarization; normalised: neutral wells 0, positive control 100. activation, % at 24.9 µM. 2,400 tested, under 10 active. AID 588690;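 active means highest replicate activation at or above 34% and every replicate reaching that threshold; inconclusive means meets only one of the two criteria; inactive means meets neither criterion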;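 further: higher polarization means more probe DNA bound by delta FosB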
Numbers stand for hits; – = inactive; ? = inconclusive; · = no result given. Sampled rows, rich in hits. Any-hit rate of the full collection: about 2.1%.

SMILES	SR-BI uptake up	PKA-R2B act	PKA-R1A activ	SR-BI HDL uptake	CDK5 p35 inh	dFosB act-1	dFosB act-2
CCOc1ccccc1NC(=O)c1oc2ccccc2c1NC(=O)C1CC1	–	–	–	–	–	–	·
COc1ccc(CCNC(=O)c2ccc3c(c2)SC2=NS(=O)(=O)CCN23)cc1	–	–	–	–	–	–	·
O=S(=O)(c1ccccc1)N1CCN(c2nnnn2-c2ccccc2)CC1	–	–	–	–	–	?	·
COc1ccc(Nc2nc(N)nc(CSc3nncn3C)n2)cc1	–	–	–	–	–	–	·
COc1ccc(CCC(=O)Nc2ccc(S(=O)(=O)N3CCOCC3)cc2)cc1OC	·	–	–	·	·	·	·
CN(C)S(=O)(=O)c1ccc2oc(SCC(=O)c3c(N)n(C4CC4)c(=O)[nH]c3=O)nc2c1	–	–	–	–	–	20.4	–
COc1ccc(NC(=O)Cc2csc(NC(=O)Nc3ccccc3OC)n2)cc1	·	–	–	·	·	·	·
Cc1ccc(C)c(NC(=O)C2CC3c4ccccc4C2c2ccccc23)c1 (configuration not stated)	–	–	–	–	–	39.9	–
O=C(C[n+]1ccc2ccccc2c1)c1cccc2ccccc12	–	–	–	–	–	–	·
CCn1c2ccccc2c2cnc(N=CN(C)C)c(C#N)c21	–	–	–	–	–	–	·
COc1ccc2c(c1)c(=O)c(C(=O)c1ccc(F)cc1)cn2CC(=O)Nc1ccc(F)cc1	–	–	–	–	–	20.2	–
COc1ccc(Cl)cc1NC(=O)CSc1nc2[nH]ncc2c(=O)[nH]1	·	–	–	·	·	·	·
CCOC(=O)c1cc(-c2ccc(C)cc2)n(CCC(=O)N2CCN(c3ccccn3)CC2)c1C	·	–	–	·	–	–	·
Cc1ccc(C(C[N+](=O)[O-])Sc2ccc(N)cc2)cc1 (configuration not stated)	–	–	–	–	–	–	·
Cc1c(C(=O)Nc2ccc(F)cc2)cn2c(nc3ccccc32)c1C#N	–	–	–	–	–	33.5	–
O=C(COC(=O)c1cc([N+](=O)[O-])ccc1NCc1ccccc1Cl)NCC(F)(F)F	–	–	–	–	–	53.2	–
O=C(/C=C/c1ccccc1)Nc1nc(-c2ccncc2)cs1	–	–	–	–	–	16.7	–
COc1ccc(Cl)cc1C(=O)NNC(=O)c1cc2ccccc2o1	–	–	–	–	–	35	–
O=C1NC(=O)/C(=C\c2ccccc2OCc2ccc([N+](=O)[O-])cc2)N1	–	–	–	–	–	–	·
COC(=O)[C@H](CCSC)NC(=O)Cn1cnc2c(SC)nc(N)nc21	–	–	–	–	–	–	·
COc1ccc(NC(=O)Cn2cc(C(=O)c3ccco3)c3ccccc32)cc1	–	–	–	–	–	45.0	–
CCCCOc1ccccc1NC(=O)Cn1c(-c2nonc2N)nc2ccccc21	–	–	–	–	–	73.6	–
COc1ccc(NS(=O)(=O)c2cccc(C(=O)OCC(=O)Nc3cc(C)on3)c2)cc1	–	–	–	–	–	19.9	–
O=C(C[C@H]1C(=O)N(Cc2ccccc2)C[C@@H]1Cc1ccccc1)Nc1ccc(Br)cc1	·	–	–	·	·	·	·
O=C(Nc1ccc(Br)cn1)c1ccc2nccnc2c1	–	–	–	–	–	43.3	–
SMILES	SR-BI uptake up	PKA-R2B act	PKA-R1A activ	SR-BI HDL uptake	CDK5 p35 inh	dFosB act-1	dFosB act-2
O=C(Nc1cccc(Cl)c1)c1ccc2c(c1)SC1=NS(=O)(=O)CCN12	–	–	–	–	–	26	–
Nc1nonc1-n1nnc(C(=O)N/N=C/c2c(F)cccc2Cl)c1-c1ccc2c(c1)OCO2	–	–	–	–	–	–	·
Cc1ccc(-c2[nH]c3ccccc3c2SCCNC(=O)c2cc3ccccc3oc2=O)cc1	–	–	–	–	–	–	·
O=C(Cc1c(Cl)cccc1Cl)NCCc1ccc(Cl)cc1	–	–	–	–	–	20.1	–
COc1ccc(S(=O)(=O)N2CCC(C(=O)NCc3ccncc3)CC2)cc1C	·	–	–	·	–	–	·
O=C(CSc1nc2ccc(Cl)cc2[nH]1)NC1CCCc2ccccc21 (configuration not stated)	–	–	–	–	–	19	–
C/C=C/C=C/C(=O)Nc1nccs1	–	–	–	–	–	–	·
CCOC(=O)N1CCC(N2C(=O)c3ccc(C(=O)Nc4ccc(OC)cc4)cc3C2=O)CC1	–	–	–	–	·	30	–
Cc1ccccc1NC(=O)Cc1nnc(NC(=O)Nc2ccccc2F)s1	–	–	–	–	–	52	–
C#CCOCCOCCOCCNc1nc(N2CCN(C(=O)[C@H](CCCN=C(N)N)n3cc(C(N)[C@@H](C)CC)nn3)CC2)nc(N2CCN(C(=O)[C@H](CCCCN)n3cc([C@@H](N)[C@H](C)CC)nn3)CC2)n1 (some centres not stated)	–	–	–	–	–	36	–
O=C(Nc1cc(N2CCOCC2)ncn1)NC1(C(F)(F)F)Oc2ccccc2O1	–	–	–	–	–	33	–
O=C(NCc1ccccn1)c1ccc2c(=O)n3nc(Nc4ccccc4)sc3nc2c1	–	–	–	–	·	26.8	–
COc1ccc(/C=C/C(=O)NNC(=O)C(C)Oc2ccccc2F)cc1OC (configuration not stated)	–	–	–	–	–	–	·
COc1ccc(-c2ccc(/C=N/NC(=O)c3cccnc3)o2)c([N+](=O)[O-])c1	–	–	–	–	–	50	–
COc1ccc(N(C(=O)c2snc(C(N)=O)c2N)C(C(=O)NC2CCCC2)c2ccc(F)cc2)c(OC)c1 (configuration not stated)	–	–	–	–	–	32.4	–
O=C1c2cccc3cccc(c23)C(=O)N1c1nccs1	–	–	–	–	–	–	·
C/C(=N\NC(=O)c1ccc(CN(C)S(=O)(=O)c2ccc(C)cc2)cc1)c1ccc(OC(F)F)cc1	–	–	–	–	–	26.1	–
CC(=O)Oc1ccc(C(=O)Nc2cccc(C(=O)c3cccc(NC(=O)c4ccc(OC(C)=O)cc4)c3)c2)cc1	–	–	–	–	–	56.7	–
CSc1nsc(SC)c1NC(=O)Nc1ccccc1C	–	–	–	–	–	33.2	–
COc1ccc(/C=C2\SC(=O)N(CC(=O)Nc3ccc(F)cc3)C2=O)cc1O	–	–	–	–	–	18.9	–
O=C(CCCN1C(=O)c2ccccc2C1=O)NCCN1C(=O)S/C(=C\c2cccs2)C1=O	·	–	–	·	–	–	·
